Laboratory results from PMC6180906 (Biochimica et biophysica acta. Molecular and cell biology …, 2018).
Where “and” joins values, the source holds several entries; their conditions need not be identical. Equal values may be shown once.

How the values were obtained:
[1] = tested on: Acanthamoeba castellanii trophozoites; assay: Trophozoite toxicity assay; assay type: cell-based; settings: for IC50: Acanthamoeba castellanii, 48 h, read-out: IC50 against trophozoite growth
[2] = tested on: Acanthamoeba castellanii trophozoites; assay: Time-dependent killing and regrowth in fresh medium; assay type: cell-based; settings: inhibitor at approximate MAC, then fresh medium for a week
[3] = tested on: Acanthamoeba castellanii resting cysts; assay: Cysticidal / excystment assay; assay type: cell-based; settings: cysts from the SDS-treated process
[4] = tested on: Acanthamoeba castellanii; assay type: cell-based
[5] = tested on: Acanthamoeba castellanii trophozoites; assay: Trophozoite growth with cholesterol supplement; assay type: cell-based; settings: 10μM in DMSO or as FBS
Procedure, shortened: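 Axenic static cultures of strain ATCC 30010 were grown in 5 ml ATCC medium 712 in T-flasks at 25 °C with occasional hand shaking, seeded with about 1×10^4 trophozoites. The medium was supplemented with FBS, per ATCC medium, or with 10 µM cholesterol in DMSO. Cells were counted along the growth curve, with viability by trypan blue exclusion.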

[6] = tested on: Saccharomyces cerevisiae strain GL7; assay: GL7 sterol auxotroph growth on sterol supplements; assay type: cell-based; settings: sterol supplement, 72 h
Procedure, shortened: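 S. cerevisiae GL7 (lanosterol synthase-defective, ergosterol auxotroph) grown in yeast-peptone-dextrose medium with Tween 80 (15 ml/l) and a sterol supplement at 5 mg/l, or no sterol, for 72 h. Cell density was followed to stationary phase. Sterols were recovered from cells and analysed.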

[7] = molecular target: T1, AcCYP51 (Acanthamoeba castellanii, UniProt L8GJB3); assay: AcCYP51 sterol ligand binding, spectral titration; settings: for AcCYP51 Kd: progressive titration of 4 M AcCYP51 with sterol in 40% (W/V) HPCP
[8] = molecular target: T1, AcCYP51; assay: CYP51 reconstitution assay, AfCPR1 redox partner, products by GC-MS; assay type: biochemical; settings: for Yield of 14-desmethyl product from substrate by AcCYP51 (GCMS): AfCPR1 redox partner; for AcCYP51 AfCPR kcat: CYP51 reconstitution assay, 50 μM sterol, AfCPR redox partner
[9] = molecular target: Ac24-SMT (Acanthamoeba castellanii, UniProt L8GKC5); settings: sterol 5 μM to 150 μM, 150 μM SAM, 80 μg SMT; cited from earlier work
[10] = molecular target: Ac28-SMT (Acanthamoeba castellanii, UniProt L8GNG7); settings: sterol 5 μM to 150 μM, 150 μM SAM, 80 μg SMT; cited from earlier work

C[C@H](CCCN(C)C)[C@H]1CC[C@@]2(C)[C@@H]3CC[C@H]4C(C)(C)[C@@H](O)CC[C@@]45C[C@@]35CC[C@]12C [25-azacycloartanol]
IC50 [1]: 0.025 µM | MAC (minimum amoebicidal concentration) ([1]; lowest concentration with no visible live trophozoites, 48 hr): 1 to 3 µM | Growth after 48 h treated pellets were transferred to fresh medium [2]: no growth

O=c1[nH]c(=O)n([C@H]2C[C@H](O)[C@@H](CO)O2)cc1F [FUdR, 5-fluor-2-deoxyuridine]
Excystment of resting cysts into trophozoites under treatment [3]: easily excysted into trophozoites by 3 days | Encysted cells alive by trypan blue staining ([4]; cultures with inhibitor at stationary phase of control): > 95%

CC(C)CCC[C@@H](C)[C@H]1CC[C@H]2[C@@H]3CC=C4C[C@@H](O)CC[C@]4(C)[C@H]3CC[C@]12C [cholesterol]
Effect of supplement on trophozoite growth [5]: only a minor stimulation effect

CC(C)[C@@H](C)/C=C/[C@@H](C)[C@H]1CC[C@H]2[C@@H]3CC=C4C[C@@H](O)CC[C@]4(C)[C@H]3CC[C@]12C [compound 1, Ergosta-5,22-dienol]
GL7 cell density at stationary phase / growth arrest [6]: 1 × 10^8 cells/ml

CC(C)[C@@H](C)/C=C/[C@@H](C)[C@H]1CC[C@H]2C3=CC=C4C[C@@H](O)CC[C@]4(C)[C@H]3CC[C@]12C [compound 2, Ergosta-5,7,22-trienol]
GL7 cell density at stationary phase / growth arrest [6]: ~1 × 10^8 cells/ml

CC[C@@H](C=C[C@@H](C)[C@H]1CC[C@H]2[C@@H]3CC=C4C[C@@H](O)CC[C@]4(C)[C@H]3CC[C@]12C)C(C)C [compound 6, Poriferasta-5,22 -dienol]
GL7 cell density at stationary phase / growth arrest [6]: 1 × 10^8 cells/ml

C=C(CC[C@@H](C)[C@H]1CC[C@@]2(C)C3=C(CC[C@]12C)[C@@]1(C)CC[C@H](O)[C@@H](C)[C@@H]1CC3)C(C)C [compound 10]
Kd [7]: 41 ± 3 µM | Yield of 14-desmethyl product from substrate by AcCYP51 (GCMS) ([8]; listed as obtusifoliol): < 95% and 95% | AcCYP51 AfCPR kcat [8]: 0.127 ± 0.00083 s⁻¹ | AcCYP51 AfCPR kcat ([8]; listed as obtusifoliol): 0.127 s⁻¹ | 24-SMT kcat [9]: 0 s⁻¹ | 28-SMT kcat [10]: 0 s⁻¹

CC[C@@H](C=C[C@@H](C)[C@H]1CC[C@H]2C3=CC=C4C[C@@H](O)CC[C@]4(C)[C@H]3CC[C@]12C)C(C)C [compound 11, Poriferasta-5,7,22-trienol]
GL7 cell density at stationary phase / growth arrest [6]: 1 × 10^8 cells/ml

C=C(CC[C@@H](C)[C@H]1CC[C@H]2C3=CC[C@H]4[C@H](C)[C@@H](O)CC[C@]4(C)[C@H]3CC[C@]12C)C(C)C [compound 14, 4α-Methylergosta-7, 24(28)-dienol]
AcCYP51 AfCPR kcat [8]: 0 s⁻¹ | 24-SMT kcat [9]: 0 s⁻¹ | 28-SMT kcat [10]: 0.0133 ± 0.00067 s⁻¹

CC(C)=CCC[C@@H](C)[C@H]1CC[C@@]2(C)[C@@H]3CC[C@H]4C(C)(C)[C@@H](O)CC[C@@]45C[C@@]35CC[C@]12C [compound 21, Cycloart-24(25)-enol]
Kd [7]: 18 ± 5 µM | Yield of 14-desmethyl product from substrate by AcCYP51 (GCMS) [8]: no metabolism occurred | AcCYP51 AfCPR kcat [8]: 0 s⁻¹ | 24-SMT kcat [9]: 0.025 ± 0.0012 s⁻¹ | 28-SMT kcat [10]: 0.0075 ± 0.0005 s⁻¹

C=C(CC[C@@H](C)[C@H]1CC[C@@]2(C)[C@@H]3CC[C@H]4[C@H](C)[C@@H](O)CC[C@@]45C[C@@]35CC[C@]12C)C(C)C [compound 24, 4α-Methylcycloart-24(28)-enol]
AcCYP51 Kd [7]: No fit | Yield of 14-desmethyl product from substrate by AcCYP51 (GCMS) [8]: ~ 1% | AcCYP51 AfCPR kcat [8]: 0.00067 ± 0.00017 s⁻¹

C=C(CC[C@@H](C)[C@H]1CC[C@@]2(C)[C@@H]3CC[C@H]4C(C)(C)[C@@H](O)CC[C@@]45C[C@@]35CC[C@]12C)C(C)C [compound 27, Cycloart-24(28)-enol]
AcCYP51 Kd [7]: No fit | AcCYP51 AfCPR kcat [8]: 0 s⁻¹ | 24-SMT kcat [9]: 0 s⁻¹ | 28-SMT kcat [10]: 0.00383 ± 0.00083 s⁻¹

C=C(CCC(C)C1CCC2(C)C3=C(CCC12C)C1(C)CCC(O)C(C)(C)C1CC3)C(C)C (stereo not drawn) [compound 32, Lanosta-8,24(28)-dienol]
Kd [7]: 51 ± 10 µM | AcCYP51 AfCPR kcat [8]: 0.0533 ± 0.00067 s⁻¹

CC(C)=CCC[C@@H](C)[C@H]1CC[C@@]2(C)C3=C(CC[C@]12C)[C@@]1(C)CC[C@H](O)C(C)(C)[C@@H]1CC3 [compound 33, Lanosta-8,24(25)-dienol]
Kd [7]: 46 ± 3 µM | AcCYP51 AfCPR kcat [8]: 0.0283 ± 0.00017 s⁻¹ | 24-SMT kcat [9]: 0.025 ± 0.00017 s⁻¹ | 28-SMT kcat [10]: 0.00383 ± 0.00017 s⁻¹

CC(C)CCC[C@@H](C)[C@H]1CC[C@@]2(C)C3=C(CC[C@]12C)[C@@]1(C)CC[C@H](O)C(C)(C)[C@@H]1CC3 [compound 34, Lanost-8-enol]
AcCYP51 AfCPR kcat [8]: 0.0333 ± 3.3e-05 s⁻¹

CC(C)=CCC[C@@H](C)[C@H]1CC[C@@]2(C)C3=C(CC[C@]12C)[C@@]1(C)CC[C@H](O)C[C@@H]1CC3 [compound 35, 14α-Methylcholest-8,24(25)-dienol]
AcCYP51 AfCPR kcat [8]: 0.0267 ± 0.0013 s⁻¹ | 24-SMT kcat [9]: 0.025 ± 0.00083 s⁻¹ | 28-SMT kcat [10]: 0.0065 ± 0.00033 s⁻¹

CC(C)=CCCC(C)C1CCC2(C)C3=CCC4C(C)(C)C(O)CCC4(C)C3CCC12C (stereo not drawn) [compound 36, Lanosta-7,24(25)-dienol]
AcCYP51 AfCPR kcat [8]: 0 s⁻¹

CC(C)=CCC[C@@H](C)[C@H]1CC[C@@]2(C)C3=C(CC[C@]12C)[C@@]1(C)CC[C@H](O)[C@@H](C)[C@@H]1CC3 [compound 37, 4α, 14α-Dimethylcholesta-8,24(25)-dienol]
AcCYP51 AfCPR kcat [8]: 0 s⁻¹ | 24-SMT kcat [9]: 0.025 ± 0.00067 s⁻¹ | 28-SMT kcat [10]: 0.0123 ± 0.00033 s⁻¹

C[C@@H](c1ncncc1F)[C@](O)(Cn1cncn1)c1ccc(F)cc1F [voriconazole, reference compound]
IC50 [1]: 0.14 µM | Growth after 48 h treated pellets were transferred to fresh medium [2]: a few thousand trophozoites were evident | Number of cells at 48 h ([4]; reduced by a factor of 10, most dead by trypan blue staining): 2–3 × 10^4 cells/ml
